# PGC1a Ac signal: raises PGC1a acetylation signal in U2OS cells. activation, % at 15.6 µM. U2OS PGC1a acetylation AlphaScreen, overnight. AID 651723. 0.21% of 350,000 active;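 active = every replicate reaching activation of at least 50%, whatever the mean replicate activation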;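 also: hits raise the AlphaScreen acetylation signal above neutral controls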
#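 System: flag-PGC1a/GCN5 U2OS cells / Input: 7000 cells/well / Compound: single test concentration per compound / Incubation: overnight compound treatment, 37 °C / Technique: AlphaScreen on lysates with anti-acetyl-lysine antibody, acceptor and donor beads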
# * = called active by the depositor. The full list was thinned out, with hits kept by preference.
SMILES,PGC1a Ac signal
Cc1c(Cl)c([N+](=O)[O-])nn1CC(=O)NCc1cccnc1,-42
Cc1noc(C)c1NC(=O)N[C@H]1C=C[C@H](CC(=O)NCc2ccc(Cl)c(Cl)c2)O[C@H]1CO,-49
COC(=O)c1ccc(CSc2nc3c(cnn3-c3ccc(Cl)cc3)c(=O)[nH]2)o1,-53
CCCN(CCC)S(=O)(=O)c1ccc(C(=O)Nc2nnc(CSC)o2)cc1,-45
COc1ccccc1/C=C1\SC(=S)N(CCC(=O)NCCCn2ccnc2)C1=O,121*
CO[C@@H]1CN(C)C(=O)c2ccc(NC(=O)Nc3c(C)noc3C)cc2OC[C@H](C)N(CC2CC2)C[C@@H]1C,-101
O=C(NC1=NCCS1)C1CC(=O)N(c2ccccc2)C1 (stereo not drawn),68*
Cc1ccc(O)c(/C=N/NC(=O)CN2CCCC2)c1,-84
COc1ccc([N+](=O)[O-])c(S(=O)(=O)c2ccc(Cl)cc2)n1,-45
COc1ccccc1C1c2ccc3ccccc3c2Oc2ncn(CCN(C)C)c(=N)c21 (stereo not drawn),58*
C=CCN1C(=O)N(/C=C/C)c2cccc3cccc1c23,60*
CCOc1ccc(S(N)(=O)=O)cc1-c1nc2c(C(C)(C)C)nn(C)c2c(=O)[nH]1,-50
Nc1nc(SCC(=O)Nc2ccccc2Sc2ccc(Cl)cc2)n[nH]1,89*
CN=C1c2cc3cc(OC)ccc3n2CCN1Cc1ccccc1,83*
N#CC1=C(N)Oc2n[nH]c(-c3ccccc3)c2C1c1ccncc1 (stereo not drawn),55*
COc1ccc(NC(=O)C(Cl)=C(Cl)Cl)cn1,101*
Cc1no[n+]([O-])c1COc1cccc(/C=N/Nc2nncn2N)c1,-50
CC(=O)c1cccc(-c2ccnc3c2CC(C(=O)NCc2ccco2)O3)c1 (stereo not drawn),52*
COc1ccc2cc3cc(C(=O)NCc4cccs4)oc3nc2c1,70*
COc1ccc(N(C(=O)CCl)C(C(=O)NCCc2ccccc2)c2cccs2)cc1 (stereo not drawn),-61
C[C@H](CO)N1C[C@H](C)[C@@H](CN(C)CC2CCOCC2)Oc2ncc(Br)cc2C1=O,-89
CCOC(=O)c1c2c(n(C)c1C)C(=O)C(=O)c1ccc(Br)cc1-2,83*
COc1ccc(C2NC(=S)NC3=C2CCCC3=C2SCCS2)cc1 (stereo not drawn),-45
Cn1c(Cl)cnc1C1CC(=O)c2cc(Cl)ccc2O1 (stereo not drawn),71*
C/C(=N/NC(=O)CNC(=O)c1ccccn1)c1ccc([N+](=O)[O-])cc1,-44
SMILES,PGC1a Ac signal
O=C(CCCCCN1C(=O)c2cccc3cccc(c23)C1=O)NCc1cccnc1,494*
CCCCCC(=O)N/N=C/c1ccc([N+](=O)[O-])o1,105*
O=C(Nc1nc2ccccc2[nH]1)c1ccc(Cl)c(S(=O)(=O)N2CCCC2)c1,-52
CCC(=O)N[C@H]1CC[C@H](CC(=O)OC)O[C@H]1CO,-43
O=C(CC1CC1)N[C@H]1CC[C@@H](CCNS(=O)(=O)c2ccc(Cl)cc2)O[C@@H]1CO,-67
C=C[C@H]1CN2CCC1C[C@H]2[C@H](O)c1ccnc2ccc(OC)cc12 (stereo partly drawn),-48
Cc1cc(C)c(C(=O)/C=C/c2ccc(C(C)C)cc2)c(=O)[nH]1,-64
Cc1ccc(OCC(=O)N/N=C/c2ccc([N+](=O)[O-])o2)cc1,84*
O=C(Nc1ccc(F)cc1)N[C@H]1C=C[C@H](CC(=O)N2CCCCC2)O[C@H]1CO,-43
O=C(c1cc([N+](=O)[O-])ccc1N1CCCC1)N1CCCC1,-52
Cc1cccn2c(=O)c3cc(C(=O)NCc4ccco4)c(=N)n(CCc4ccccc4)c3nc12,-55
CCc1c(C(=O)NC2CCCCC2)[nH]c(C)c1C(C)=O,-93
Cc1ccc(NC(=S)/N=C(\N)Nc2nc(C)c3cc(C)c(C)cc3n2)cc1C,66*
O=C(Nc1ccccc1)Nc1cc(Cl)cc(Cl)c1,-39
CCOC(=O)/C(C#N)=N/Nc1ccc(S(=O)(=O)Nc2cc(OC)nc(OC)n2)cc1,-52
Nc1nc(Nc2ccccc2)nc2ccccc12,52*
Cn1c(=O)c2cc(S(=O)(=O)NCCC(=O)NCc3ccccc3Cl)ccc2n(C)c1=O,-47
COc1ccc2nc(N3CCCC(C(=O)NCCCN4CCN(C)CC4)C3)sc2c1 (stereo not drawn),-70
CC(C)(C)S(=O)N1Cc2cc(C(=O)NCc3ccc(Oc4ccccc4)cc3)nc(-c3cccc(-c4cc5ccccc5o4)c3)c2[C@H]1CCO (stereo partly drawn),62*
COc1ccc2cc3c(N)nn(C(=O)c4ccccc4Cl)c3nc2c1,-42
O=S(=O)(c1ccccc1)c1ncc(C(F)(F)F)cc1Cl,55*
CCCN(CCC)CCNC(=O)c1cc2c(=O)n(CC)c3ccccc3c2s1,-43
COC(=O)Cn1ccc(-c2ccc(Cl)cc2)c(C#N)c1=O,-49
COc1ccc(C(=O)Nc2ccc3c4c(cccc24)CC3)cc1,-86
C[C@H](NC(=O)C[C@H]1C[C@@H]2c3cc(NC(=O)Nc4ccc(C(F)(F)F)cc4)ccc3O[C@@H]2[C@@H](CO)O1)c1ccccc1,-44
SMILES,PGC1a Ac signal
Cc1ccc(NC(=O)Cn2ncc(Cl)c(Cl)c2=O)cc1S(=O)(=O)N1CCCCC1,90*
COc1cc(C(=O)O)ccc1Cl,-48
CC1CC1C(=O)OCC(=O)NCc1ccc(Cl)cc1 (stereo not drawn),55*
CN(C)CC(C(=O)c1ccccc1)c1ccccc1 (stereo not drawn),-139
COc1ccc(CN(Cc2cc3ccc(C)cc3[nH]c2=O)Cc2nnnn2C2CCCC2)cc1,-53
C[C@@H]1CCCCO[C@H](CN(C)Cc2ccc3c(c2)OCO3)[C@@H](C)CN([C@@H](C)CO)C(=O)c2cc(NC(=O)Nc3ccc(C(F)(F)F)cc3)ccc2O1,-53
CCOC(=O)C1(Cc2cccc(F)c2)CCN(Cc2c(C)nn(CC)c2C)CC1,-48
C=C1C(=O)[C@]23C[C@H]1CCC2[C@]1(C)CCC[C@@](C)(C(=O)O)C1C[C@@H]3O (stereo partly drawn),-47
O=C(Cc1cccc(NC(=O)C2CCCN(C(=O)c3ccccc3)C2)c1)Nc1cccc(C(=O)N2CCOCC2)c1 (stereo not drawn),-41
CC/C(CC(C)(C)c1ccccc1)=N\O,56*
Cc1cccc(C)c1NC(=O)CS(=O)CC(=O)Nc1ccc(F)cc1F (stereo not drawn),57*
CC1CC(C)CN(S(=O)(=O)c2ccc(C(=O)NCCCn3ccnc3)cc2)C1 (stereo not drawn),580*
CCCCCC(=O)N1C[C@H](n2cc(-c3ccc(F)cc3)nn2)[C@@H](O)C[C@@H]1c1ccc(C)cc1,-67
O=C(c1cc(Cl)ccc1Cl)N1CCc2ccccc21,-43
CC1=NN(c2ccc(C)c(C)c2)C(=O)/C1=C\C=C\c1ccc([N+](=O)[O-])o1,-59
Cc1ccc(NC(=O)CC2=NC(=O)C(CC(=O)Nc3ccccc3F)S2)cc1 (stereo not drawn),-50
CCc1c(C)nc(N)nc1Cl,-47
CN(C)CCOc1ccc(/C(=C(/CCCl)c2ccccc2)c2ccccc2)cc1,109*
Cc1cc(Sc2nnc(N)s2)c2ccccc2n1,59*
Cc1ccc2[nH]c3ccccc3c(=O)c2c1,68*
Cc1noc(/C=C/N(C)C)c1S(=O)(=O)N(C)CC(=O)NC1CCCCC1,-43
C=CCN1C(=O)C(CC(=O)Nc2ccccc2F)S/C1=N\c1nccs1 (stereo not drawn),-49

# Source: PubChem
